Data as given in ChEMBL document CHEMBL3124843, “Synthesis, cytostatic, antimicrobial, and anti-HCV activity of 6-substituted 7-(het)aryl-7-deazapurine ribonucleosides” (J Med Chem, 2014).
Activity calls are given as the source filed them. No rule for the calls is given here.

Assays:
MRC5 = assay: Cytostatic activity against human MRC5 cells after 72 hrs by MTT assay; type: ADME, cell-based; conditions: MRC5, 72 h
In short: (§1)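 IC50 is the concentration that cuts cell growth by 50%, read by quantitative metabolic MTT staining after a 3-day treatment. The resistant sublines were made by raising the concentration of the cytotoxic drug step by step. CEM-DNR-bulk (daunorubicin-selected) stably overexpresses mrp-1. K562-TAX (paclitaxel-selected) expresses only mdr-1. HCT116p53−/− carries null p53 alleles. BJ and MRC-5 are nonmalignant fibroblasts.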

[1] = tested on: Staphylococcus haemolyticus; assay: Antibacterial activity against methicillin-resistant Staphylococcus haemolyticus A/16568 after 24 hrs; type: functional, organism-based
Enterococcus faecalis = assay: Antibacterial activity against Enterococcus faecalis CCM 4224 after 24 hrs; type: functional, organism-based
Candida tropicalis = assay: Antifungal activity against Candida tropicalis after 48 hrs; type: functional, organism-based
Staphylococcus aureus [2] = assay: Antibacterial activity against Staphylococcus aureus CCM 3953 after 24 hrs; type: functional, organism-based
HCT-116 [3] = assay: Cytostatic activity against human HCT116 cells after 72 hrs by MTT assay; type: functional, cell-based; conditions: HCT-116, 72 h; in short: as §1
[4] = Antiproliferative activity against human HeLaS3 cells after 72 hrs by XTT assay; type: functional, cell-based; conditions: HeLa S3, 72 h
In short: (§2)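 Antiproliferative test on HL-60 promyelocytic leukemia and HeLa S3 cervical carcinoma cells growing in liquid suspension.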

[5] = Cytotoxicity against human HuH7 cells infected with Hepatitis C virus subtype 1b; type: cell-based, Huh-7
Staphylococcus aureus [6] = assay: Antibacterial activity against methicillin-resistant Staphylococcus aureus MRSA 4591 after 24 hrs; type: functional, organism-based
HCT-116 [7] = assay: Cytostatic activity against p53-deficient human HCT116 cells after 72 hrs by MTT assay; type: functional, cell-based; conditions: HCT-116, 72 h; in short: as §1
Escherichia coli [8] = assay: Antibacterial activity against Escherichia coli CCM 3954 after 24 hrs; type: functional, organism-based
Hepatitis C virus [9] = assay: Antiviral activity against Hepatitis C virus subtype 1b infected in human HuH7 cells; type: functional, organism-based, Hepacivirus hominis; conditions: genotype 1b, Huh-7
Pseudomonas aeruginosa [10] = assay: Antibacterial activity against Pseudomonas aeruginosa CCM 3955 after 24 hrs; type: functional, organism-based
Candida parapsilosis = assay: Antifungal activity against Candida parapsilosis after 48 hrs; type: functional, organism-based
[11] = Cytostatic activity against human CEM-DNR-bulk cells after 72 hrs by MTT assay; type: functional, cell-based; in short: as §1
K562 [12] = assay: Cytostatic activity against paclitaxel-resistant human K562 cells after 72 hrs by MTT assay; type: functional, cell-based; conditions: K562, 72 h; in short: as §1
[13] = Cytotoxicity against human HuH7 cells infected with Hepatitis C virus subtype 2a; type: cell-based, Huh-7
HepG2 = assay: Antiproliferative activity against human HepG2 cells after 72 hrs by XTT assay; type: functional, cell-based; conditions: HepG2, 72 h
K562 [14] = assay: Cytostatic activity against human K562 cells after 72 hrs by MTT assay; type: functional, cell-based; conditions: K562, 72 h; in short: as §1
BJ = assay: Cytostatic activity against human BJ cells after 72 hrs by MTT assay; type: ADME, cell-based; in short: as §1
A549 = assay: Cytostatic activity against human A549 cells after 72 hrs by MTT assay; type: functional, cell-based; conditions: A549, 72 h; in short: as §1
HL-60 = assay: Antiproliferative activity against human HL60 cells after 72 hrs by XTT assay; type: functional, cell-based; conditions: HL-60, 72 h; in short: as §2
CCRF-CEM = assay: Cytostatic activity against human CCRF-CEM cells after 72 hrs by MTT assay; type: functional, cell-based; in short: as §1
Escherichia coli [15] = assay: Antibacterial activity against multi-resistant Escherichia coli C/16702 after 24 hrs; type: functional, organism-based
Pichia kudriavzevii = assay: Antifungal activity against Candida crusei after 48 hrs; type: functional, organism-based
Pseudomonas aeruginosa [16] = assay: Antibacterial activity against multi-resistant Pseudomonas aeruginosa A/16575 after 24 hrs; type: functional, organism-based
Candida albicans = assay: Antifungal activity against Candida albicans after 48 hrs; type: functional, organism-based
Hepatitis C virus [17] = assay: Antiviral activity against Hepatitis C virus subtype 2a infected in human HuH7 cells; type: functional, organism-based, Hepacivirus hominis; conditions: genotype 2a, Huh-7

SMILES	IC50 (MRC5)	Activity [1]	Activity (Enterococcus faecalis)	Activity (Candida tropicalis)	Activity (Staphylococcus aureus [2])	IC50 (HCT-116 [3])	IC50 [4]	CC50 [5]	Activity (Staphylococcus aureus [6])	IC50 (HCT-116 [7])	Activity (Escherichia coli [8])	EC50 (Hepatitis C virus [9])	Activity (Pseudomonas aeruginosa [10])	Activity (Candida parapsilosis)	IC50 [11]	IC50 (K562 [12])	CC50 [13]	IC50 (HepG2)	IC50 (K562 [14])	IC50 (BJ)	also measured
C#Cc1cn([C@@H]2O[C@H](CO)[C@@H](O)[C@H]2O)c2ncnc(NC)c12	> 100 µM	inactive	inactive	inactive	inactive	> 20 µM	> 20 µM	> 44 µM	inactive	> 20 µM	inactive	0.35 µM	inactive	inactive	18.5 µM	1.38 µM	> 44 µM	> 15 µM	> 20 µM	86 µM	IC50 (A549): > 20 µM; IC50 (HL-60): 9.06 µM; IC50 (CCRF-CEM): > 20 µM; Activity (Escherichia coli [15]): inactive; Activity (Pichia kudriavzevii): inactive; Activity (Pseudomonas aeruginosa [16]): inactive; Activity (Candida albicans): inactive; EC50 (Hepatitis C virus [17]): > 44 µM
COc1ncnc2c1ccn2[C@@H]1O[C@H](CO)[C@@H](O)[C@H]1O	> 100 µM	inactive	inactive	inactive	inactive	> 20 µM	> 20 µM	> 44 µM	inactive	> 20 µM	inactive	> 44 µM	inactive	inactive	> 20 µM	> 20 µM	> 44 µM	> 20 µM	> 20 µM	> 100 µM	IC50 (A549): > 20 µM; IC50 (HL-60): > 20 µM; IC50 (CCRF-CEM): > 20 µM; Activity (Escherichia coli [15]): inactive; Activity (Pichia kudriavzevii): inactive; Activity (Pseudomonas aeruginosa [16]): inactive; Activity (Candida albicans): inactive; EC50 (Hepatitis C virus [17]): > 44 µM
C#Cc1cn([C@@H]2O[C@H](CO)[C@@H](O)[C@H]2O)c2ncnc(C)c12	1.44 µM	inactive	inactive	inactive	inactive	> 20 µM	14.7 µM	> 44 µM	inactive	> 20 µM	inactive	0.23 µM	inactive	inactive	0.16 µM	0.11 µM	> 44 µM	0.29 µM	6.92 µM	0.05 µM	IC50 (A549): 19.2 µM; IC50 (HL-60): 1.11 µM; IC50 (CCRF-CEM): 5.6 µM; Activity (Escherichia coli [15]): inactive; Activity (Pichia kudriavzevii): inactive; Activity (Pseudomonas aeruginosa [16]): inactive; Activity (Candida albicans): inactive; EC50 (Hepatitis C virus [17]): 21.6 µM
CNc1ncnc2c1c(-c1cccs1)cn2[C@@H]1O[C@H](CO)[C@@H](O)[C@H]1O	> 100 µM	inactive	inactive	inactive	inactive	> 20 µM	> 20 µM	> 44 µM	inactive	> 20 µM	inactive	> 44 µM	inactive	inactive	> 20 µM	> 20 µM	> 44 µM	> 20 µM	> 20 µM	> 100 µM	IC50 (A549): > 20 µM; IC50 (HL-60): > 20 µM; IC50 (CCRF-CEM): > 20 µM; Activity (Escherichia coli [15]): inactive; Activity (Pichia kudriavzevii): inactive; Activity (Pseudomonas aeruginosa [16]): inactive; Activity (Candida albicans): inactive; EC50 (Hepatitis C virus [17]): > 44 µM
Nc1nc(N)c2c(-c3ccccc3)cn([C@@H]3O[C@H](CO)[C@@H](O)[C@H]3O)c2n1	> 100 µM	inactive	inactive	inactive	inactive	> 20 µM	> 20 µM	> 44 µM	inactive	> 20 µM	inactive	> 44 µM	inactive	inactive	> 20 µM	> 20 µM	> 44 µM	> 20 µM	> 20 µM	> 100 µM	IC50 (A549): > 20 µM; IC50 (HL-60): > 15 µM; IC50 (CCRF-CEM): > 20 µM; Activity (Escherichia coli [15]): inactive; Activity (Pichia kudriavzevii): inactive; Activity (Pseudomonas aeruginosa [16]): inactive; Activity (Candida albicans): inactive; EC50 (Hepatitis C virus [17]): > 44 µM
C#Cc1cn([C@@H]2O[C@H](CO)[C@@H](O)[C@H]2O)c2nc(N)nc(OC)c12	> 100 µM	inactive	inactive	inactive	inactive	> 20 µM	> 20 µM	> 44 µM	inactive	> 20 µM	inactive	> 44 µM	inactive	inactive	> 20 µM	> 20 µM	> 44 µM	> 20 µM	> 20 µM	> 100 µM	IC50 (A549): > 100 µM; IC50 (HL-60): > 20 µM; IC50 (CCRF-CEM): > 100 µM; Activity (Escherichia coli [15]): inactive; Activity (Pichia kudriavzevii): inactive; Activity (Pseudomonas aeruginosa [16]): inactive; Activity (Candida albicans): inactive; EC50 (Hepatitis C virus [17]): > 44 µM
CNc1ncnc2c1c(I)cn2[C@@H]1O[C@H](CO)[C@@H](O)[C@H]1O	> 100 µM	inactive	inactive	inactive	inactive	> 100 µM	> 20 µM	> 44 µM	inactive	> 100 µM	inactive	> 44 µM	inactive	inactive	> 20 µM	> 20 µM	> 44 µM	> 20 µM	> 100 µM	> 100 µM	IC50 (A549): > 100 µM; IC50 (HL-60): > 20 µM; IC50 (CCRF-CEM): > 100 µM; Activity (Escherichia coli [15]): inactive; Activity (Pichia kudriavzevii): inactive; Activity (Pseudomonas aeruginosa [16]): inactive; Activity (Candida albicans): inactive; EC50 (Hepatitis C virus [17]): > 44 µM
CN(C)c1ncnc2c1c(-c1cccs1)cn2[C@@H]1O[C@H](CO)[C@@H](O)[C@H]1O	> 100 µM	inactive	inactive	inactive	inactive	> 20 µM	> 20 µM	> 44 µM	inactive	> 20 µM	inactive	16.8 µM	inactive	inactive	> 20 µM	> 20 µM	> 44 µM	> 20 µM	> 20 µM	> 100 µM	IC50 (A549): > 20 µM; IC50 (HL-60): 11.8 µM; IC50 (CCRF-CEM): > 20 µM; Activity (Escherichia coli [15]): inactive; Activity (Pichia kudriavzevii): inactive; Activity (Pseudomonas aeruginosa [16]): inactive; Activity (Candida albicans): inactive; EC50 (Hepatitis C virus [17]): > 44 µM
CNc1ncnc2c1ccn2[C@@H]1O[C@H](CO)[C@@H](O)[C@H]1O	97.8 µM	inactive	inactive	inactive	inactive	> 20 µM	> 20 µM	> 44 µM	inactive	> 20 µM	inactive	0.82 µM	inactive	inactive	4.89 µM	0.92 µM	> 44 µM	> 20 µM	> 20 µM	91.4 µM	IC50 (A549): > 20 µM; IC50 (HL-60): 12.8 µM; IC50 (CCRF-CEM): > 20 µM; Activity (Escherichia coli [15]): inactive; Activity (Pichia kudriavzevii): inactive; Activity (Pseudomonas aeruginosa [16]): inactive; Activity (Candida albicans): inactive; EC50 (Hepatitis C virus [17]): > 44 µM
